This passage reports cytotoxicity results from ChEMBL document CHEMBL4513216, “Probing the Open Global Health Chemical Diversity Library for Multistage-Active Starting Points for Next-Generation Antimalarials” (ACS Infect Dis, 2020).

The data set in a line: Toxicity liver stage against HepG2, at 10uM. The format is cell-based. More on the design: test concentration 10 uM, cell line HepG2-A16-CD81EGFP. Conditions: human, HepG2-A16-CD81EGFP cells; read-out: INHIBITION
Put shortly:
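Uninfected HepG2-A16-CD81EGFP cells, 3 × 10^3 per well, 1536-well, plated on prespotted compound at 10 μM final, parasite-free screening media added to match infected plates; puromycin 10 μM positive, DMSO 0.5% negative; run in parallel with 48 h PbLuc assay at 37 °C, 5% CO2; viability by CellTiter-Glo luminescence, normalized to controls.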
Turning to `CC(CN1CCOCC1)OC(=O)c1ccccc1Cl` (stereo not drawn), the cytotoxicity at 10 µM is -4.52%.

With `CCc1c(C)nc2n(c1=O)CC(C(=O)NCc1cccs1)CS2` (stereo not drawn), the cytotoxicity at 10 µM is 15.2%. Consider `Cc1nc(N2CCOCC2)nc(C)c1NC(=O)Cc1ccc(Cl)cc1`, for which the cytotoxicity at 10 µM is -4%.

On to `COCCn1c2c(ccc1=O)CC(N)CC2` (stereo not drawn), for which the cytotoxicity at 10 µM came out at 9.77%.

As for `CN1CCCC2(C1)CN(C(=O)C1CCCCC1)CCO2` (stereo not drawn), the cytotoxicity at 10 µM came out at 0.994%. With `Cc1cccc(CN2CCc3nnc(CN(C)C)n3CC2)n1` the figure was -1.54%; with `CC(C)C(=O)N1CCC12CCCN(C(=O)c1ccccc1)C2` (stereo not drawn), 6.8%. With `COCC(=O)N1CCn2c(Cn3cncn3)cnc2C1C` (stereo not drawn), the cytotoxicity at 10 µM was determined as 0.53%. With `Cc1nnc([C@H]2C[C@@H]3CCN(Cc4cc(C)on4)C[C@H]3O2)[nH]1`, the cytotoxicity at 10 µM is -5.03%.

With `Cc1noc([C@H]2COC[C@H]3CN(C(=O)Cc4cccs4)C[C@H]32)n1`, the cytotoxicity at 10 µM was found to be 3.3%. With `COCCN1CC[C@H]2OCC[C@@H](C(=O)Nc3cccnc3)[C@@H]2C1`, the cytotoxicity at 10 µM is 4.81%. With `CC(C)NC(=O)CC1(Cn2cnnn2)CCCCC1` the figure was 9.54%.

As for `CNc1nc2c(s1)C(c1cc(Cl)ccc1F)CC(=O)N2` (stereo not drawn), the cytotoxicity at 10 µM turned out to be 10.3%. `Cc1c(S(=O)(=O)NCC(C)Cn2cc(Cl)cn2)cnn1C` (stereo not drawn): the cytotoxicity at 10 µM turned out to be 0.446%. Take `Cn1cc(CN2CCC(c3ncc(Cl)cc3S(C)(=O)=O)CC2)cn1`: the cytotoxicity at 10 µM is -0.83%.

As to `CN1CCCC(c2cccc(-c3cccc(F)c3)n2)C1` (stereo not drawn), the cytotoxicity at 10 µM is -2.4%. With `COCCC(=O)N1CCCC(c2n[nH]cc2C)C1` (stereo not drawn), the cytotoxicity at 10 µM was -1.75%. Take `O=C1CN(Cc2ccc3ccccc3n2)CCN1C1CCCC1`: the cytotoxicity at 10 µM was -3.45%. Take `CS(=O)(=O)Cc1cccc(CNS(=O)(=O)c2ccc(F)c(F)c2)c1`: the cytotoxicity at 10 µM was determined as 1.33%.

With `Cc1nnc(CNC(C)c2cc(C)c(F)c(C)c2)s1` (stereo not drawn), the cytotoxicity at 10 µM is -3.7%. Consider `CCN(CC)C(=O)CCNC(=O)c1c[nH]c2ccc(OC)cc12`, for which the cytotoxicity at 10 µM was found to be 1.86%. With `O=C(CC1COCCN1C(=O)c1cscn1)c1ccccc1` (stereo not drawn), the cytotoxicity at 10 µM came out at 6.24%. As to `Cc1cc(CC(=O)NCC(O)COc2ccc(F)c(F)c2)no1` (stereo not drawn), the cytotoxicity at 10 µM was -5.03%.

Take `Cc1cccc(CN2CCC(NCC3CNc4cc(C)nn4C3)CC2)c1` (stereo not drawn): the cytotoxicity at 10 µM came out at 7.36%. On to `CCc1cc(NCc2cccnc2N2CCCCC2)n2ncnc2n1`, for which the cytotoxicity at 10 µM was 10.5%. `NC(=O)C1CCN(CCc2ccc(NCc3ccsc3)cc2)CC1`: the cytotoxicity at 10 µM is 0.867%. On to `Cc1noc(C)c1CN(C)Cn1nccc1-c1cccnc1`, for which the cytotoxicity at 10 µM was -0.532%. Regarding `Cc1cnn(CC2CC2)c1NC(=O)c1cccnc1O`, the cytotoxicity at 10 µM was determined as 6.62%.

On to `CC(c1nnc(-c2ccccc2)o1)N1CCc2cncnc2C1` (stereo not drawn), for which the cytotoxicity at 10 µM worked out at 8.59%. Regarding `COc1ccc(CC2CCCN2CCCC#N)cc1` (stereo not drawn), the cytotoxicity at 10 µM is -54.7%. As to `O=C(CSCc1ccccn1)N(Cc1ccsc1)C1CC1`, the cytotoxicity at 10 µM was -9.8%. With `CC(O)CNC(=O)NCCCN1CCN(c2ncccn2)CC1` (stereo not drawn) the figure was -48.8%; with `CCOC[C@@H]1CCC[C@@]12CN(Cc1nccs1)CCO2`, 1.77%; with `Cc1cc(N[C@H]2CN(CC(C)(C)N3CCOCC3)C[C@@H]2C2CC2)ncn1`, 2.03%. With `CCNC(=O)Cn1ncc(N(C)CCc2ccccc2)cc1=O` the figure was 5.69%; with `O=C(O)C1(n2cccn2)CCN(Cc2nc(-c3ccccc3)no2)CC1`, 6.74%. With `COCCN1CC2(CCCN(C(=O)NCc3ccccc3)C2)CCC1=O` (stereo not drawn), the cytotoxicity at 10 µM is -9.31%. As for `CCC(=O)N1CCN(C(=O)CCn2cc(Cl)cn2)[C@H]2CS(=O)(=O)C[C@H]21`, the cytotoxicity at 10 µM is -6.39%.

For the compound `CNC(=O)CCN(C)c1nc(-c2ccncc2)nc2c1CCNC2`, the cytotoxicity at 10 µM was -1.54%. Turning to `O=C(CCn1ccccc1=O)N1CCN(Cc2cccc(Cl)c2)CC1`, the cytotoxicity at 10 µM is -1.97%. With `CCN1CC(C(=O)N2CCN(CCn3cccc3)CC2)CC1=O` (stereo not drawn) the figure was -3.64%; with `O=c1cc(-c2ccncc2)nc(-c2ccc(CN3CC[C@@H](O)C3)cc2)[nH]1`, 3.03%; with `CC(=O)NCC(=O)N(CCN1CCOCC1)Cc1ccco1`, -9.04%. Consider `CCNc1ncc(C(=O)N(C)Cc2nc3cc(Cl)ccc3[nH]2)cn1`, for which the cytotoxicity at 10 µM was -44.3%.

Regarding `CCN(C)Cc1n[nH]c(=O)n1-c1cc(F)ccc1C`, the cytotoxicity at 10 µM amounted to 11.4%. Consider `COc1cccc2c1OCC(C(=O)NCc1nc3c(s1)CCCC3)C2` (stereo not drawn), for which the cytotoxicity at 10 µM was -43.3%. As to `C[C@@H](N)C(=O)N1CCC(c2[nH]ncc2-c2ccccc2)CC1`, the cytotoxicity at 10 µM was -3.81%. Consider `CCOCCn1c(=O)n(Cc2ccc(F)cc2)c2ncc(C(=O)O)cc21`, for which the cytotoxicity at 10 µM turned out to be 0.902%. `CC(C)c1cc(NC(CCO)c2ccccc2)n2nccc2n1` (stereo not drawn): the cytotoxicity at 10 µM is -45.4%. Regarding `O=C(Cc1cccc(O)c1)N1CCCC(OCc2cccnc2)C1` (stereo not drawn), the cytotoxicity at 10 µM was found to be 1.5%. As for `CNC(=O)c1nc(Cn2ncc3ccccc3c2=O)no1`, the cytotoxicity at 10 µM amounted to 6.6%. `CC(C)C(=O)NCCNc1nccc(-c2cc(C(=O)O)ccn2)n1`: the cytotoxicity at 10 µM was -24%.

Take `CCn1cnnc1CNC(=O)N1CCN(c2ccc(OC)cc2)CC1`: the cytotoxicity at 10 µM is -1.62%. For the compound `CCn1cnnc1CNC(=O)N1CCN(c2ccccc2O)CC1`, the cytotoxicity at 10 µM is -1.47%.

As to `Cc1noc(C)c1CN(Cc1cccs1)C1CCS(=O)(=O)C1` (stereo not drawn), the cytotoxicity at 10 µM is -0.375%. As to `Cc1oc(-c2cccs2)nc1C(=O)N1CCCC1Cn1cccn1` (stereo not drawn), the cytotoxicity at 10 µM is -7.22%. For `CCCc1n[nH]c(C2CN(C(=O)c3cncnc3C)CCO2)n1` (stereo not drawn), the cytotoxicity at 10 µM is -12.9%. Turning to `CC(C)c1nn(C)c(N(C)C)c1CNCCC(=O)NC1CCCCC1`, the cytotoxicity at 10 µM is -2.89%. With `CC1CN(C)CCN1CC(=O)NCCOc1ccc(Cl)cc1` (stereo not drawn), the cytotoxicity at 10 µM is -8.69%.

`Cc1ccc(C(=O)NS(=O)(=O)c2ccccc2Cl)c(=O)[nH]1`: the cytotoxicity at 10 µM is -8.81%. For `Cn1ccc(C(=O)N2CCN(c3ccccn3)CC2)cc1=O`, the cytotoxicity at 10 µM is -9.43%.

Take `O=C(CCOc1ccccc1F)N1CCCC(n2cncn2)C1` (stereo not drawn): the cytotoxicity at 10 µM was -1.22%. `Cc1ccccc1OCCCC(=O)N1CCCC(n2cncn2)C1` (stereo not drawn): the cytotoxicity at 10 µM was -4.36%. `O=C(c1cccnc1N1CCOCC1)N1CCCC(n2cncn2)C1` (stereo not drawn): the cytotoxicity at 10 µM is -3.37%. As to `CC(=O)c1ccc(OCC(=O)NS(=O)(=O)c2cccnc2)cc1`, the cytotoxicity at 10 µM was -18%.

Regarding `N#Cc1cn(C2CC2)c(=O)n(CC(O)c2ccc(F)cc2)c1=O` (stereo not drawn), the cytotoxicity at 10 µM was determined as 2.37%. Take `O=C(Nc1cn[nH]c1)c1ccncc1`: the cytotoxicity at 10 µM is -6.01%.

With `CN(Cc1ccncc1)C(=O)NC1CCCN(c2ncccn2)C1` (stereo not drawn), the cytotoxicity at 10 µM was -14%. For the compound `Cn1cnnc1C1CCN(C(=O)c2cc3c(s2)CCCC3)CC1`, the cytotoxicity at 10 µM is -19%.

Turning to `O=C(c1cnc2c(cnn2C2CCCC2)c1)N1CCCSCC1`, the cytotoxicity at 10 µM was -9.3%. With `CCc1nccn1CC1CCCN1S(=O)(=O)Cc1ccccc1` (stereo not drawn) the figure was -13.4%; with `Cc1cnc(CN2CCCC(c3cc(C)[nH]n3)C2)cn1` (stereo not drawn), 0.802%; with `Cc1cc(OCC(=O)N2CCCC(c3noc(C(C)C)n3)C2)no1` (stereo not drawn), -4.56%. Take `CC(C)(C)n1ncc2c1CCCC2NCc1cccc2c1OCCO2` (stereo not drawn): the cytotoxicity at 10 µM was -2.69%.

In the case of `COc1ccc(N(C)Cc2nc3c(cnn3C)c(=O)[nH]2)cc1OC`, the cytotoxicity at 10 µM is -10.7%.

Turning to `Cc1cnn(CC2CCCCN2C(=O)Cc2cccc(F)c2)c1` (stereo not drawn), the cytotoxicity at 10 µM is -10.7%.

As to `CCNc1cc2c(nn1)CCN(C(=O)c1cc(C)n(C3CC3)c1C)C2`, the cytotoxicity at 10 µM was -0.282%. As to `Cc1ccc(-c2nc(CN3CCCC(C(=O)N(C)C)C3)cs2)o1` (stereo not drawn), the cytotoxicity at 10 µM was -14%. Regarding `O=C(c1ccnc(-n2ccnc2)c1)N1CCCC(n2cccn2)C1` (stereo not drawn), the cytotoxicity at 10 µM was determined as 1.21%. Turning to `COCCNC(=O)CN1CCCC1c1c(C)nn(C)c1Cl` (stereo not drawn), the cytotoxicity at 10 µM is -0.185%. With `c1ncn(CC2CN(CCCOc3ccc4c(c3)OCO4)CCO2)n1` (stereo not drawn) the figure was -1.85%; with `Cc1ccc(N2CCCC(NCc3sccc3C)C2)nn1` (stereo not drawn), -3.8%.

Consider `CCc1nccn1C1CCCN(C(=O)c2cccc3c2OCO3)C1` (stereo not drawn), for which the cytotoxicity at 10 µM is -8.87%. With `O=C(NCCNc1ncccn1)C1CC(=O)N(CC2CC2)C1` (stereo not drawn) the figure was -14%. Turning to `Cc1cnc(C(=O)NC(COCC(C)C)c2ccco2)cn1` (stereo not drawn), the cytotoxicity at 10 µM was -19.6%. Turning to `Cc1cc(C)n(C2CCCN(C(=O)c3c(C)c(C)n[nH]c3=O)C2)n1` (stereo not drawn), the cytotoxicity at 10 µM was 3.18%. Regarding `COc1ccccc1CNC(=O)N1CCCC(NS(C)(=O)=O)C1` (stereo not drawn), the cytotoxicity at 10 µM came to 5.05%. In the case of `CC1CCN(c2cncc(CCC3CCCN3)n2)CC1` (stereo not drawn), the cytotoxicity at 10 µM is 4.52%.

Regarding `O=C1CCC2(CCC(NC(=O)NCc3cccnc3)CC2)N1` (stereo not drawn), the cytotoxicity at 10 µM is -5.25%. With `COc1nc2cc(C)ccc2cc1CN(C)Cc1cc(C)[nH]n1` the figure was 4.3%; with `CC(C)OCc1nn(C)c2c1CN(Cc1cccs1)CC2`, -99.5%.

Turning to `CN(C)CCOCc1nnc2n1CCN(CC1CC1)CC2`, the cytotoxicity at 10 µM is -4.87%. With `NC(=O)C1CNCCN1C(=O)COc1ccccc1` (stereo not drawn) the figure was 1.6%; with `Cc1nc(CN2CC3(CCN(c4cnccn4)C3)CC2=O)cs1` (stereo not drawn), 1.36%. With `CCN1CC[C@@]2(C(=O)Nc3ccccc3)CCN(S(C)(=O)=O)CC[C@@H]12`, the cytotoxicity at 10 µM turned out to be 7.14%.

On to `COC[C@]12COC[C@H]1CN(Cc1ccc3c(c1)OCO3)C2`, for which the cytotoxicity at 10 µM is -108%. With `CCO[C@@H]1CC[C@H]2[C@H]1OCCN2Cc1ccoc1` the figure was -96.9%. With `Cn1cc(-c2cnc(N3CCOCC3)nc2)cc1C(=O)NCCO` the figure was 7.15%.
